# Results from different studies.
# Lines come from different studies, so protocols differ.
# Organism: Pseudomonas aeruginosa
# Effect on: microbial growth
SMILES,assay,system,conditions,MIC
C[C@H]1COc2c(N3CCN(C)CC3)c(F)cc3c(=O)c(C(=O)O)cn1c23,broth dilution,,,138 µM
CC1(C)SC2C(NC(=O)C(NC(=O)C3=C(O)C(Cc4ccc(O)cc4)NC3=O)c3ccccc3)C(=O)N2C1C(=O)O (stereo not shown),,,,25 µg/mL
CC1(C)S[C@@H]2[C@H](NC(=O)C(C(=O)O)c3ccccc3)C(=O)N2[C@H]1C(=O)O (stereo partly shown),broth dilution,CMCC10104,,> 200 µM
O=c1cc(-c2ccc(O)c(O)c2)oc2cc(O)cc(O)c12,broth dilution,PAO1,,256 µg/mL
CCCCCCC#Cc1cncc(-c2nnc(SCc3ccc(Cl)cc3)n2C)c1,,,,≥ 20 µg/mL
CC1(C)SC2C(NC(=O)C(NC(=O)C3=C(O)C4CCCN4C3=O)c3ccccc3)C(=O)N2C1C(=O)O (stereo not shown),,,,50 µg/mL
CCCCCCC/C=C/C(=O)N1C(=O)/C(=C(/C)O)C(=O)C1CCC(=O)O (stereo not shown),,PA01,,> 200 µg/mL
Cc1ccc2nc(-c3ccc([N+](=O)[O-])cc3)n(Cc3ccccc3Cl)c2c1,broth dilution,ATCC27853,,256 µg/mL
Cc1ccc(C)n1-c1ccc(-c2nnc(S)s2)cc1,broth dilution,ATCC10145,18 h,2 µg/mL
Fc1ccc(NCc2ccc(Oc3ccccn3)cc2)cc1,,,,> 12.5 µg/mL
CC(C)Oc1c(NC(=O)c2ccc(NC(=O)[C@H](CC(N)=O)NC(=O)c3ccc(NC(=O)c4cccc([N+](=O)[O-])c4)cc3)cc2)ccc(C(=O)Nc2ccc(C(=O)O)cc2)c1O,,PA14,,> 64 µg/mL
CCCCCCCCCC(=O)Oc1c(C)c(O)c(C(=O)/C=C/c2ccccc2)c(OC)c1C,broth dilution,ATCC27853,,5000 µg/mL
O=C(CCCCCCCCCC[P+](c1ccccc1)(c1ccccc1)c1ccccc1)Nc1cc(O)c(O)c(O)c1.[Br-],broth dilution,ATCC27853,18 h,> 32 µg/mL
CC(C)Oc1c(NC(=O)c2ccc(NC(=O)[C@H](CC(N)=O)NC(=O)c3ccc(NC(=O)c4ccc(C#N)nc4)cc3)cc2)ccc(C(=O)Nc2ccc(C(=O)O)cc2)c1O,,PA14,,> 64 µg/mL
C[C@H]1[C@H](NC(=O)/C(=N\OC(C)(C)C(=O)O)c2csc(N)n2)C(=O)N1S(=O)(=O)O,agar dilution,PAO1,,4 µg/mL
CC(C)Oc1c(NC(=O)c2ccc(NC(=O)[C@H](CC(N)=O)NC(=O)c3ccc(NC(=O)c4ccc(C#N)cc4)cc3)cc2)ccc(C(=O)Nc2cccc(C(=O)O)c2)c1O,,PA14,,> 64 µg/mL
CCCCCC(=O)Oc1c(C)c(O)c(C(=O)/C=C/c2ccccc2)c(OC)c1C,broth dilution,ATCC27853,,5000 µg/mL
CN(C)[C@@H]1C(O)=C(C(N)=O)C(=O)[C@@]2(O)C(O)=C3C(=O)c4c(cc5ccc(CN6CC(F)(F)C6)cc5c4O)C[C@H]3C[C@@H]12,broth dilution,ATCC27853,,32 µg/mL
CC1(C)SC2C(NC(=O)C(NC(=O)C3=C(O)C(Cc4ccsc4)NC3=O)c3ccccc3)C(=O)N2C1C(=O)O (stereo not shown),,,,25 µg/mL
Cc1ccc2nc(-c3ccc([N+](=O)[O-])cc3)n(Cc3ccc(Cl)cc3)c2c1,broth dilution,ATCC27853,,256 µg/mL
Cc1ccc(C)n1-c1ccc(-c2nnc(-c3ccccc3[N+](=O)[O-])[nH]2)cc1,broth dilution,ATCC10145,18 h,250 µg/mL
COc1c(C)c(OC(C)=O)c(C)c(O)c1C(=O)/C=C/c1ccccc1,broth dilution,ATCC27853,,5000 µg/mL
CC(C)Oc1c(-n2cc(-c3ccc(NC(=O)C(CC(N)=O)NC(=O)c4ccc(NC(=O)c5ccc(C#N)cc5)cc4)cc3)nn2)ccc(C(=O)Nc2ccc(C(=O)O)cc2)c1O (stereo not shown),,PA14,,8 µg/mL
CNc1nc(Cl)c2c(c1O)C(=O)C1=C(O)[C@]3(O)C(=O)C(C(N)=O)=C(O)[C@@H](N(C)C)[C@@H]3C[C@@H]1C2.Cl.Cl.Cl,broth dilution,ATCC27853,,8 µg/mL
CC(C)Oc1c(NC(=O)c2ccc(NC(=O)[C@H](CC(N)=O)NC(=O)c3ccc(NC(=O)C(C)Oc4ccccc4)cc3)cc2)ccc(C(=O)Nc2ccc(C(=O)O)cc2)c1O (stereo partly shown),,PA14,,> 64 µg/mL
CNC(=O)c1cc(Oc2ccc(NC(=O)Nc3ccc(Cl)c(C(F)(F)F)c3)cc2)ccn1,,DSM19882,,> 100 µM
CC(C)Oc1c(NC(=O)c2ccc(NC(=O)[C@H](CC(N)=O)NC(=O)c3ccc(NC(=O)CCc4ccc(C#N)cc4)cc3)cc2)ccc(C(=O)Nc2ccc(C(=O)O)cc2)c1O,,PA14,,> 64 µg/mL
Cc1ccc(NCc2ccc(Oc3ccccn3)cc2)cc1,,,,> 50 µg/mL
CC(C)OCCNc1nc(Cl)c2c(c1O)C(=O)C1=C(O)[C@]3(O)C(=O)C(C(N)=O)=C(O)[C@@H](N(C)C)[C@@H]3C[C@@H]1C2.Cl.Cl.Cl,broth dilution,ATCC27853,,> 32 µg/mL
O=[N+]([O-])c1ccc(-c2nc3cc(F)ccc3[nH]2)o1,broth dilution,ATCC27853,,> 64 µg/mL
O=C(CCCCCCCC[P+](c1ccccc1)(c1ccccc1)c1ccccc1)Nc1cc(O)c(O)c(O)c1.[Br-],broth dilution,ATCC27853,18 h,> 32 µg/mL
CCCCCCC/C=C/C(=O)N1C(=O)/C(=C(/C)O)C(=O)C1Cc1ccc(OC(C)(C)C)cc1 (stereo not shown),,PA01,,> 200 µg/mL
CN(C)[C@@H]1C(O)=C(C(N)=O)C(=O)[C@@]2(O)C(O)=C3C(=O)c4c(O)c(-c5ccccc5)nc(Cl)c4C[C@H]3C[C@@H]12.Cl,broth dilution,ATCC27853,,> 32 µg/mL
CCN1CCN(C(=O)N[C@@H](C(=O)N[C@@H]2C(=O)N3C(C(=O)O)=C(CSc4nnnn4C)CS[C@H]23)c2ccc(O)cc2)C(=O)C1=O,broth dilution,PAO1,,4 µg/mL
CCCc1nc(N(C)C)c2c(c1O)C(=O)C1=C(O)[C@]3(O)C(=O)C(C(N)=O)=C(O)[C@@H](N(C)C)[C@@H]3C[C@@H]1C2.Cl.Cl,broth dilution,ATCC27853,,> 32 µg/mL
CN(C)[C@@H]1C(O)=C(C(N)=O)C(=O)[C@@]2(O)C(O)=C3C(=O)c4c(cc5ccc(-c6ccccc6)cc5c4O)C[C@H]3C[C@@H]12,broth dilution,ATCC27853,,32 µg/mL
Brc1ccc(NCc2ccc(Oc3ccccn3)cc2)cc1,,,,> 25 µg/mL
CCCCCCC#Cc1cncc(-c2nnc(SCc3ccc([N+](=O)[O-])cc3)n2C)c1,,,,≥ 20 µg/mL
CN[C@H](CC(C)C)C(=O)N[C@H]1C(=O)N[C@@H](CC(N)=O)C(=O)N[C@H]2C(=O)N[C@H]3C(=O)N[C@H](C(=O)N[C@H](C(=O)O)c4cc(O)cc(O)c4-c4cc3ccc4O)[C@H](O)c3ccc(c(Cl)c3)Oc3cc2cc(c3O[C@@H]2O[C@H](CO)[C@@H](O)[C@H](O)[C@H]2O[C@H]2C[C@](C)(N)[C@H](O)[C@H](C)O2)Oc2ccc(cc2Cl)[C@H]1O,broth dilution,ATCC27853,18 h,> 32 µg/mL
NC1CCCCc2c1[nH]c1ccc(Cl)c(Cl)c21 (stereo not shown),broth dilution,PAO1,18 h,256 µg/mL
CC1=NN(CNC(=O)c2ccccn2)C(=O)C1=NNn1c(-c2ccccc2)nc2ccccc2c1=O,broth dilution,,24 h,52 µM
CC(C)Oc1c(NC(=O)c2ccc(NC(=O)[C@H](CC(N)=O)NC(=O)c3ccc(NC(=O)c4ccc(F)cc4)cc3)cc2)ccc(C(=O)Nc2ccc(C(=O)O)cc2)c1O,,PA14,,> 64 µg/mL
CN(C)c1nc(NC(=O)CNC(C)(C)C)c(O)c2c1C[C@H]1C[C@H]3[C@H](N(C)C)C(O)=C(C(N)=O)C(=O)[C@@]3(O)C(O)=C1C2=O.Cl,broth dilution,ATCC27853,,> 32 µg/mL
O=C(Nc1ccc(S(=O)(=O)c2nccs2)cc1)c1cc(N=Nc2nccs2)ccc1O,broth dilution,,,100 µg/mL
CC(C)Oc1c(NC(=O)c2ccc(NC(=O)[C@H](CC(N)=O)NC(=O)c3ccc(NC(=O)c4ccc(C(F)(F)F)cc4)cc3)cc2)ccc(C(=O)Nc2ccc(C(=O)O)cc2)c1O,,PA14,,> 64 µg/mL
CCCCCCC/C=C/C(=O)N1C(=O)/C(=C(/C)O)C(=O)C1Cc1ccc(O)cc1 (stereo not shown),,PA01,,> 200 µg/mL
O=C1NN=C(N=Cc2ccc(O)cc2O)C1=NNn1c(-c2ccccc2)nc2ccccc2c1=O,broth dilution,,24 h,53.5 µM
Cc1cc(=O)[nH]n1C(=O)c1ccc(-n2c(C)ccc2C)cc1,broth dilution,ATCC10145,18 h,250 µg/mL
COc1c2c(c(O)c3cc(CN(C)C)ccc13)C(=O)C1=C(O)[C@]3(O)C(=O)C(C(N)=O)=C(O)[C@@H](N(C)C)[C@@H]3C[C@@H]1C2,broth dilution,ATCC27853,,16 µg/mL
